Results gathered from unrelated publications.
Protocols differ between the studies behind these lines.
Target: Serine/threonine-protein kinase BRSK2 (BRSK2, Homo sapiens, UniProt Q8IWQ3)
Residues used in one study (Q8IWQ3 1-736): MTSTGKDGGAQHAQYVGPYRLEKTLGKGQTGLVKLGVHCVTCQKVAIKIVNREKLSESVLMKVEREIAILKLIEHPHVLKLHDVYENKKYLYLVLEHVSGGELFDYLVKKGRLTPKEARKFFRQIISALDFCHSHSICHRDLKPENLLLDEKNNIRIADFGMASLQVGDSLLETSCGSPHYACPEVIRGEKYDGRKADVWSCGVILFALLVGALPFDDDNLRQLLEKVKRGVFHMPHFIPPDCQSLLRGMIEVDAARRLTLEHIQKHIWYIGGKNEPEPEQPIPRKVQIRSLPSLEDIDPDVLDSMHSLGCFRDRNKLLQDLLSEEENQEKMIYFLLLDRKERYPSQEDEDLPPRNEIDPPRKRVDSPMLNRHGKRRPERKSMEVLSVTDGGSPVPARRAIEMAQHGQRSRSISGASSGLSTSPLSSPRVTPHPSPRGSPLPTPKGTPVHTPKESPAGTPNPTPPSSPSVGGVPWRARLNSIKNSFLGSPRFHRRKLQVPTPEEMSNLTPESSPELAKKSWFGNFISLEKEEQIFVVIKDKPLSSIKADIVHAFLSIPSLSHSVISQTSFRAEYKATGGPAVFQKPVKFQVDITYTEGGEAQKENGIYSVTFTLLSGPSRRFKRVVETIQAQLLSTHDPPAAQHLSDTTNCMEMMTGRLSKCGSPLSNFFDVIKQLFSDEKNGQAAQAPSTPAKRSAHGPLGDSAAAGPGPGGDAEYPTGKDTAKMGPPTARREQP

O=C1NC(=O)c2cc(Nc3ccc(F)cc3)c(Nc3ccc(F)cc3)cc21
remaining signal (cell-free assay; 0.5 µM): 96.8%

CCOC(=O)c1cc2cc(-c3cc(C(=O)NCc4ccc(C(=O)O)cc4)nn3C)ccc2[nH]1
remaining binding (cell-free assay; competition with immobilised ligand; 0.1 µM): 67%

CNC(=O)c1cc(Oc2ccc(NC(=O)Nc3ccc(Cl)c(C(F)(F)F)c3)cc2)ccn1
remaining signal (cell-free assay; 0.5 µM): 103%

CN(C)C(=O)Cn1cc(-c2nc(C3(c4ccc(-c5cnc(N)nc5)cc4)CC3)no2)cn1
remaining binding (cell-free assay; competition with immobilised ligand; 1 µM): 77%

Nc1nc(Nc2ccc(S(N)(=O)=O)cc2)nn1C(=O)c1c(F)cccc1F
remaining signal (cell-free assay; 0.5 µM): 49%

Cc1ccc(C(=O)Nc2ccc(CN3CCN(C)CC3)c(C(F)(F)F)c2)cc1C#Cc1cnc2cccnn12
remaining activity (enzyme activity; inhibitor; 23.5 nM): 92%

Cn1c(=O)n(-c2ccc(C(C)(C)C#N)cc2)c2c3cc(-c4cnc5ccccc5c4)ccc3ncc21
remaining activity (enzyme activity; inhibitor; 10 µM): 89%

COc1cc(Cl)c(C(=O)N[C@@H](CN[C@H]2CC[C@@H](N)CC2)Cc2ccc(C#N)cc2)cc1-c1ccc(CN[C@H](C)c2ccc(C)cc2)o1
remaining activity (enzyme activity; inhibitor; 1 µM): 99%

Oc1ccc(-c2nc(-c3ccncc3)c(-c3ccc(F)cc3)[nH]2)cc1
remaining signal (cell-free assay; 0.5 µM): 101%

Cc1c(C(=O)O)cc(-c2ccc(C3CCNCC3)cc2)c2ccc(-c3ccc(C(F)(F)F)cc3)cc12
remaining binding (binding; competition with immobilised ligand; 1 µM): 100%

COc1cc(Nc2cnc(C#N)c(O[C@H](C)CN(C)C)n2)ncc1-c1cnn(C)c1
remaining activity (enzyme activity; inhibitor; radiometric; 10 µM): 14%

CC(C)(C)c1nc2c(s1)c1nc(N)ncc1c1ccc(NS(=O)(=O)c3c(F)cccc3F)c(F)c12
remaining activity (enzyme activity; inhibitor; radiometric; 1 µM): 88%

CCCOc1ccc(OC)c(F)c1C(=O)c1ccc(C(=O)N[C@@H]2CNC[C@H]2NC(=O)c2ccc3[nH]ncc3c2)cc1
remaining activity (enzyme activity; inhibitor; 10 µM): 33%

CC(C)(C)C(=O)c1sc(NC2CCCCC2)nc1N
remaining activity (enzyme activity; inhibitor; 10 µM): 95%

O=C(Nc1cnn(-c2csc(C(=O)NC3COC3)c2)c1)Nc1c(F)cccc1Cl
remaining activity (enzyme activity; inhibitor; 5 µM): 100%

CN(C)C(=O)Cn1cc(-c2nc([C@@](C)(c3ccc(-c4cnc(N)nc4)cc3)C3CC3)no2)cn1
remaining binding (cell-free assay; competition with immobilised ligand; 1 µM): 100%

CCN(CC)c1ccc(C2=NNC(=O)CC2C)cc1[N+](=O)[O-] (stereo not shown)
remaining activity (enzyme activity; inhibitor; 10 µM): 104%

Cc1ccc(NC(=O)c2ccc(C)c(C(F)(F)F)c2)cc1C#Cc1nn(C2CCC(O)CC2)c2ncnc(N)c12 (stereo not shown)
remaining signal (cell-free assay; 10 µM): 93%

O=C(Nc1cnn(-c2csc(C(=O)NC3COC3)c2)c1)Nc1ccccc1Cl
remaining activity (enzyme activity; inhibitor; 5 µM): 102%

Cc1ccc(Nc2nccc(N(C)c3ccc4c(C)n(C)nc4c3)n2)cc1S(N)(=O)=O
inhibition (enzyme activity; inhibitor; 0.3 µM): 1%

Cn1nc(C(=O)NCc2ccc(C(=O)O)cc2)cc1-c1ccc2[nH]ccc2c1
remaining binding (cell-free assay; competition with immobilised ligand; 0.1 µM): 100%

COc1cc(/C=C/C(=O)CC(=O)/C=C/c2ccc(O)c(OC)c2)ccc1O
activity vs control (enzyme activity; inhibitor; 1 µM): 88%

CSc1cccnc1N1CCN(Cc2nc3ccccc3[nH]2)CC1
remaining binding (cell-free assay; competition with immobilised ligand; 1 µM): 100%

FC(F)(F)Oc1cccc(-c2cnc3ccc(-c4ccncc4)nn23)c1
activity vs control (enzyme activity; inhibitor; radiometric; 1 µM): 81%

CC(=O)c1c(NS(C)(=O)=O)c2cc(-c3ccc(Cl)cc3)c(-c3ccc(Cl)cc3Cl)nc2n(C)c1=O
remaining binding (cell-free assay; competition with immobilised ligand; 1 µM): 90%

Nc1nc(Nc2ccccc2)sc1C(=O)c1c(F)cccc1F
remaining activity (enzyme activity; inhibitor; 10 µM): 55%

Cc1cc(NC(=O)c2cccc(S(F)(F)(F)(F)F)c2)cc(-n2ccn3nc(-c4cccnc4)cc23)c1
remaining binding (cell-free assay; competition with immobilised ligand; 1 µM): 100%

Oc1cccc(-c2nc(N3CCOCC3)c3oc4ncccc4c3n2)c1
remaining activity (enzyme activity; inhibitor; 10 µM): 99%
